Read-outs that look alike come from different tables or passages of the source.
Assays:
α1L264Tβ3γ2L receptors = α1L264Tβ3γ2L receptors (Homo sapiens, UniProt P14867+P28472, L291T); assay: Direct activation of spontaneously gating α1L264Tβ3γ2L receptors in oocytes; assay type: cell-based
α1β3 GABAAR [1] = molecular target: T1, α1β3 GABAAR (Homo sapiens, UniProt P14867+P28472); assay: Modulation of 2 nM [3H]muscimol binding to α1β3 GABAAR
T1 sequence (P14867 28-456): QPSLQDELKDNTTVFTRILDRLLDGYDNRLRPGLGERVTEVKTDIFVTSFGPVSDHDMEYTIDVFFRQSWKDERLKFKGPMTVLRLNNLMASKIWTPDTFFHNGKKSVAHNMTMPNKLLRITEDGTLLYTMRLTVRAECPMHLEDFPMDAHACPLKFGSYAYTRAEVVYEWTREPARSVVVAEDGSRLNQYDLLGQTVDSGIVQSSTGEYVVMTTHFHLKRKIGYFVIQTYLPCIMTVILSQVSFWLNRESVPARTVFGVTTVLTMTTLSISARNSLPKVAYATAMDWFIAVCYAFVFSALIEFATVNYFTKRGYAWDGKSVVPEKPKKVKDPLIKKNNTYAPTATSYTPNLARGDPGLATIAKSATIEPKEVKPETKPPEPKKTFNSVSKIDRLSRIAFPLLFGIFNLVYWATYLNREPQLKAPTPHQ
T1 sequence (P28472 26-473): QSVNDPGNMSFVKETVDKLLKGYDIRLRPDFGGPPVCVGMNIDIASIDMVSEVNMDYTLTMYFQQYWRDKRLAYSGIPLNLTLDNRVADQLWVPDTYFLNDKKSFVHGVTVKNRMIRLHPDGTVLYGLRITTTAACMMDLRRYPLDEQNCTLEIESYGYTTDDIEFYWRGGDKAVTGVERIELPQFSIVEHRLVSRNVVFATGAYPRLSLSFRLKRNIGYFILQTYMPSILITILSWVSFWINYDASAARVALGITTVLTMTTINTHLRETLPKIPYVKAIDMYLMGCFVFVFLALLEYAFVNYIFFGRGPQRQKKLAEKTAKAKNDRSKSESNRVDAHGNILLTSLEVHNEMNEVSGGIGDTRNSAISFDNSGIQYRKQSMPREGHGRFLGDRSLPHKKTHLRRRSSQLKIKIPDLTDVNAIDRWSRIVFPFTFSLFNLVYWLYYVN

α1β3γ2L GABAAR [2] = molecular target: T2, α1β3γ2L GABAAR (Homo sapiens, UniProt P14867+P28472); assay: Modulation of 2 nM [3H]muscimol binding to α1β3γ2L GABAAR
Target sequence in this assay (P18507 40-475, one chain of several, further chain): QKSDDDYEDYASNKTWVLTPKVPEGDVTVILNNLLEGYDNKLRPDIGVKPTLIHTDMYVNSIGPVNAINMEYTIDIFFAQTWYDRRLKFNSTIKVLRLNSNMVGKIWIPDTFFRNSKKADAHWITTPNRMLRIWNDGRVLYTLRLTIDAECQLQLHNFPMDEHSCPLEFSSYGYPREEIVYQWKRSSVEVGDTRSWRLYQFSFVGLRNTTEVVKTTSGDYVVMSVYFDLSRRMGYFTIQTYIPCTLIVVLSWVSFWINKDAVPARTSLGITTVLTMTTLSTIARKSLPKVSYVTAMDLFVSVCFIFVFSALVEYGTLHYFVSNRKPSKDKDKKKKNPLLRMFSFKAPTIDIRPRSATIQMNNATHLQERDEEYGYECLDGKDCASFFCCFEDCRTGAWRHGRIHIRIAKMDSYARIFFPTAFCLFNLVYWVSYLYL

tadpoles [3] = assay: Loss of righting reflexes; assay type: in vivo, tadpole
α1β3γ2L GABAAR [4] = molecular target: T2, α1β3γ2L GABAAR; assay: Voltage clamp electrophysiology of α1β3γ2L GABAAR expressed in Xenopus oocytes; assay type: cell-based; conditions: for enhancement of EC5 GABA-activated currents: 10 μM compound; for enhancement of EC5 GABA-activated currents / potentiation of EC5 GABA-activated chloride currents (up to): EC5 GABA (4 μM); for potentiation of EC5 GABA-activated chloride currents (up to): maximum concentration tested 100 μM
Target sequence in this assay (P18507 40-475 partner, one chain of several): as the sequence (P18507 40-475, one chain of several, further chain) above

α1β3 GABAAR [5] = molecular target: T1, α1β3 GABAAR; assay: Voltage clamp electrophysiology of α1β3 GABAAR expressed in Xenopus oocytes; assay type: cell-based
α1Q242Wβ3γ2L receptors = α1Q242Wβ3γ2L receptors (Homo sapiens, UniProt P14867+P28472, Q269W); assay: Electrophysiology of steroid site mutant α1Q242Wβ3γ2L receptors in oocytes; assay type: cell-based; conditions: 10 μM steroid; EC5 GABA
Outline: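 Female Xenopus laevis stage V oocytes were injected with up to 10 ng of α1Q242W, β3 and γ2L mRNA (1:1:3) and held ≥24 h. Two-electrode voltage clamp was run at −50 mV and 20–22°C, with ND96 (pH 7.4) superfusion at 2–3 mL/min.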

α1β3 GABAAR [6] = molecular target: T1, α1β3 GABAAR; assay: Inhibition of [3H]21-pTFDBzox-AP photolabeling of purified α1β3 GABAAR; assay type: binding; conditions: for inhibition of photolabeling at high concentrations: same extent as 30 μM allopregnanolone
α1β3γ2 GABAAR = α1β3γ2 GABAAR (Homo sapiens, UniProt P14867+P28472); assay: Inhibition of [3H]21-pTFDBzox-AP photolabeling of purified α1β3γ2 GABAAR; assay type: binding; conditions: 30 μM; 0.8 μM [3H]21-pTFDBzox-AP
tadpoles [7] = conditions: read-out: published anesthetic EC50s; tadpole LoRR; cited from earlier work

α1L264Tβ3γ2L receptors, sequence (P18507 40-475, one chain of several): as the sequence (P18507 40-475, one chain of several, further chain) above
α1L264Tβ3γ2L receptors, sequence (P14867 28-456 L291T, one chain of several): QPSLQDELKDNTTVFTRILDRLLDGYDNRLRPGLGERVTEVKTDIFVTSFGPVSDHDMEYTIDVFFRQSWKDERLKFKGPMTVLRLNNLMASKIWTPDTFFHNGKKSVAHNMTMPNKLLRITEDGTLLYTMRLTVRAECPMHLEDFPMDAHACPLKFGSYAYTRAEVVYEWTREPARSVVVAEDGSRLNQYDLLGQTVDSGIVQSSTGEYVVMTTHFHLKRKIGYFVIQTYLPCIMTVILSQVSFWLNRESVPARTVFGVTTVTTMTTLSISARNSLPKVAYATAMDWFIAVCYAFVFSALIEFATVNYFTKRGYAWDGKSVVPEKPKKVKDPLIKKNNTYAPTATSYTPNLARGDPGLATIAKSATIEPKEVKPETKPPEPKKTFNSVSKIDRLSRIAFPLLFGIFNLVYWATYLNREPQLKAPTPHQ
α1Q242Wβ3γ2L receptors, sequence (P14867 28-456 Q269W, one chain of several): as the sequence (P14867 28-456 L291T, one chain of several) above, with Q242W, T264L counted along it
α1Q242Wβ3γ2L receptors, sequence (P18507 40-475 partner, one chain of several): as the sequence (P18507 40-475, one chain of several, further chain) above
α1β3γ2 GABAAR, sequence (P18507 40-475 partner, one chain of several): as the sequence (P18507 40-475, one chain of several, further chain) above

In the case of “21-[4-(3-(Trifluoromethyl)-3H-diazirin-3-yl)benzoxy]allopregnanolone [21-pTFDBzox-AP]”, the “current elicited as % of the maximal GABA response” value (α1L264Tβ3γ2L receptors; 2 μM, no GABA) is reported as “approximately 21%”, the “direct increase of inward current in the absence of GABA” value (α1L264Tβ3γ2L receptors; 2 μM, no GABA) is reported as “about 50%” and the “Hill coefficient nH of [3H]muscimol binding enhancement” value (“Hill coefficient nH” for short) (α1β3 GABAAR [1]; detergent/lipid micelles) is reported as 1.45 ± 0.51. For the same compound, the “maximal enhancement of [3H]muscimol binding” value (α1β3 GABAAR [1]; detergent/lipid micelles) was 172 ± 6%, the “Hill coefficient nH” value (α1β3 GABAAR [1]; membranes) was 1.71 ± 0.10 and the “maximal enhancement of [3H]muscimol binding” value (α1β3 GABAAR [1]; membranes) was 271 ± 7%. For the same compound, the “Hill coefficient nH” value (α1β3γ2L GABAAR [2]; detergent/lipid micelles) was 1.15 ± 0.36, the “maximal enhancement of [3H]muscimol binding” value (α1β3γ2L GABAAR [2]; detergent/lipid micelles) was 135 ± 1% and the “Hill coefficient nH” value (α1β3γ2L GABAAR [2]; membranes) was 1.09 ± 0.22. The “maximal enhancement of [3H]muscimol binding” value (α1β3γ2L GABAAR [2]; membranes) was 199 ± 30%, the “antagonism of alphaxalone's anesthetic action” value (tadpoles [3]; 2.5 or 10 μM 21-pTFDBzox-AP) was “no significant antagonism” and the “Loss of righting reflexes (LoRR)” value (tadpoles [3]; tadpoles exposed to 1, 2, 3 and 10 μM) was “No LoRR”. For the same compound, the “effect on GABA EC50” value (α1β3γ2L GABAAR [4]; 5 μM) was “did not reduce the GABA EC50”, the “enhancement of EC5 GABA-activated currents” value (α1β3γ2L GABAAR [4]) was 2.6 ± 0.3 fold and the “fitted maximal enhancement ratio” value (α1β3γ2L GABAAR [4]; EC5 GABA, Hill slope constrained to 1.7) was 2.6 ± 0.3. For the same compound, the “enhancement of EC10 GABA-activated currents” value (α1β3 GABAAR [5]; 10 μM compound, EC10 GABA (1 μM)) was 2.1± 0.4 fold, the “fitted maximal enhancement ratio” value (α1β3 GABAAR [5]; EC10 GABA, Hill slope constrained to 1.7) was 2.1 ± 0.4 and the “positive modulation in α1Q242W mutant receptors” value (α1Q242Wβ3γ2L receptors) was “eliminated positive modulation”.

With `CC(=O)[C@H]1CC[C@H]2[C@@H]3CC4(N=N4)[C@H]4C[C@H](O)CC[C@]4(C)[C@H]3C(=O)C[C@]12C` [6-azi-OAP, 6-Azi-3α-hydroxy-5α-pregnane-11,20-dione] the “Hill coefficient nH” value (α1β3γ2L GABAAR [2]; α1β3γ2 GABAARs) was 1.3 ± 0.15, the “efficacy of modulation of [3H]muscimol binding” value (α1β3γ2L GABAAR [2]; α1β3γ2 GABAARs) was 330 ± 9% and the “decrease of GABA EC50” value (α1β3γ2L GABAAR [4]; 15 μM 6-azi-OAP) was “approximately 3 fold”. The “potentiation of EC5 GABA-activated chloride currents (up to)” value (α1β3γ2L GABAAR [4]) was 10.1 ± 0.67 fold and the “effect on GABA dose-response curves compared with α1β3γ2L” value (α1β3 GABAAR [5]; 15 μM, not shown) was “similar”.

In the case of `CC(=O)[C@H]1CC[C@H]2[C@@H]3CC4(N=N4)[C@@H]4C[C@H](O)CC[C@]4(C)[C@H]3C(=O)C[C@]12C` [6-azi-OP, 6-Azi-3α-hydroxy-5β-pregnane-11,20-dione], the “Hill coefficient nH” value (α1β3γ2L GABAAR [2]; α1β3γ2 GABAARs) is reported as 1.6 ± 0.1, the “efficacy of modulation of [3H]muscimol binding” value (α1β3γ2L GABAAR [2]; α1β3γ2 GABAARs) is reported as 241 ± 3% and the “potentiation of EC5 GABA-activated chloride currents (up to)” value (α1β3γ2L GABAAR [4]) is reported as 8.0 ± 1.4 fold.

For `C=CC[C@@]1(c2cccc(C3(C(F)(F)F)N=N3)c2)C(=O)NC(=O)N(C)C1=O` [R-mTFD-MPAB], the inhibition of photolabeling (α1β3 GABAAR [6]; 60 μM) was “no inhibition”.

With `C[C@]12CC[C@@H](O)C[C@@H]1CC[C@@H]1[C@@H]2CC[C@]2(C)[C@@H](C(=O)CO)CC[C@@H]12` [THDOC, 5α-pregnan-3α, 21-diol-20-one, reference compound] the “enhancement of EC5 GABA-activated currents” value (α1β3γ2L GABAAR [4]) was 16 ± 2.1 fold, the “positive modulation in α1Q242W mutant receptors” value (α1Q242Wβ3γ2L receptors) was “eliminated positive modulation” and the “inhibition of photolabeling at high concentrations” value (α1β3 GABAAR [6]) was 60%.

With `CC(=O)[C@H]1CC[C@H]2[C@@H]3CC[C@H]4C[C@H](O)CC[C@]4(C)[C@H]3CC[C@]12C` [allopregnanolone, 5α-pregnan-3α-ol-20-one] the “reduction of β subunit photolabeling” value (α1β3γ2 GABAAR) was 70% and the “reduction of β subunit photolabeling” value (α1β3 GABAAR [6]; 30 μM, 0.8 μM [3H]21-pTFDBzox-AP) was 60%.

In the case of `CC(=O)[C@H]1CC[C@H]2[C@@H]3CC[C@H]4C[C@H](O)CC[C@]4(C)[C@H]3C(=O)C[C@]12C` [alphaxalone, 5α-pregnan-3α-ol-11,20-dione, reference compound], the EC50 (tadpoles [3]; read-out: anesthetic EC50 (LoRR), alphaxalone alone, 60 minutes equilibration) is given as 1.4 ± 0.3 µM, the EC50 (tadpoles [3]; read-out: anesthetic EC50 of alphaxalone, in constant presence of […] 21-pTFDBzox-AP) is given as 0.92 ± 0.3 µM and the EC50 (tadpoles [7]) is given as 1 to 2 µM.

With `CCOC(=O)c1cncn1[C@H](C)c1ccccc1` [etomidate] the inhibition of photolabeling (α1β3 GABAAR [6]; 1 mM) was “no inhibition”.

In the case of `CC(=O)[C@H]1CC[C@H]2[C@@H]3CC[C@@H]4C[C@H](O)CC[C@]4(C)[C@H]3CC[C@]12C` [pregnanolone, 5β-pregnan-3α-ol-20-one], the IC50 (α1β3 GABAAR [6]) is reported as 0.7 µM and the “inhibition of photolabeling at high concentrations” value (α1β3 GABAAR [6]) is reported as 60%.

For Picrotoxin [reference compound], the “outward currents as % of maximal GABA-induced inward currents” value (α1L264Tβ3γ2L receptors; 2 mM) was “about 40%”.

With pregnenolone sulfate the inhibition of photolabeling (α1β3 GABAAR [6]; 100 μM) was “no inhibition”.
